≈ marks a conversion by molar mass, not a printed value.

One experiment has as its system H. pylori. Kind of experiment: In vitro assay against Helicobacter pylori, broth micro-well dilution method. The format is cell-based. As to conditions: Helicobacter pylori, read-out: Mean of H. pylori inhibitory % MIC. A digest of the protocol: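 Test compound and clarithromycin (positive control) dissolved in DMSO and tested in 96-well plates at 125–0.24 µg against an H. pylori inoculum suspension. Readout: MTT colour at 620 nm on a microplate reader. MIC is the lowest concentration with no change in MTT colour. MIC90 (90% inhibition) is calculated from dose-response curves. Determinations done three times.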
Broadly, the MIC is the lowest concentration found to suppress growth. With `COc1cc([C@H]2OC[C@H]3[C@@H]2CO[C@@H]3c2cc(OC)c(O)c(OC)c2)cc(OC)c1O` [Compound 4, syringaresinol], the MIC is 0.98 µg/mL (≈ 2.34 µM).
On to `O=c1cc(-c2ccc(O)cc2)oc2cc(O)cc(O)c12` [Compound 6, apigenin], for which the MIC is 1.95 µg/mL (≈ 7.22 µM).
The same measure, in the same setting: to `COc1ccc(-c2cc(=O)c3c(O)cc(O[C@@H]4O[C@H](CO)[C@@H](O)[C@H](O)[C@H]4O)cc3o2)cc1O` [Compound 8, diosmetin-7-O-β-D-glucopyranoside] belongs 0.98 µg/mL (≈ 2.12 µM).
The same measure, in the same setting: then `CC[C@H]1OC(=O)[C@H](C)[C@@H](O[C@H]2C[C@@](C)(OC)[C@@H](O)[C@H](C)O2)[C@H](C)[C@@H](O[C@@H]2O[C@H](C)C[C@H](N(C)C)[C@H]2O)[C@](C)(OC)C[C@@H](C)C(=O)[C@H](C)[C@@H](O)[C@]1(C)O` [Clarithromycin, clarithromycin, reference compound], with 1.95 µg/mL (≈ 2.61 µM).
On to `COC(=O)c1ccc(O)cc1` [Compound 9, methylparaben], for which the MIC was 1.95 µg/mL (≈ 12.8 µM).
As for `O=C(O)c1ccc(O)cc1` [Compound 10, p-hydroxybenzoic acid], the MIC turned out to be 0.48 µg/mL (≈ 3.48 µM).

Staying with this experiment, now noted: Table 2.
Turning to `C=C[C@@]1(C)C=C2CC[C@@H]3[C@](C)(CCC[C@@]3(C)C(=O)O)[C@H]2CC1` [Compound 2, pimaric acid], the “anti-H. pylori activity (in words)” value is on record as “moderate to low inhibitory activities”.
As for `COc1cc(-c2cc(=O)c3c(O)cc(O)cc3o2)ccc1O` [Compound 5, chrysoeriol], the “anti-H. pylori activity (in words)” value is given as “moderate to low inhibitory activities”.
On the same count and under the same terms, to `O=c1cc(-c2ccc(O)c(O)c2)oc2cc(O)cc(O)c12` [Compound 7, luteolin] belongs “moderate to low inhibitory activities”.

The values are drawn from PMC10128457 (Pharmaceutical Biology, 2023).
